# Experimental data pooled from the literature.
# Each line is one published result; the experiments were not run side by side.
SMILES,tested on,assay,system,conditions,quantity,result
C#CCOc1ccc(/C=C/c2cc(OC)cc(OC)c2-c2cnnn2C(=O)NCCC)cc1,RAW264.7,"NO release, inhibitor, Griess",,"10 µM, LPS-stimulated",inhibition,94.2%
CC(=O)c1ccc(Oc2ccc(C(=O)C(Cl)Cl)cc2[N+](=O)[O-])cc1,NCI-H1299,"cell growth or viability, MTT",,2.5 µM,inhibition,92.2%
CN(Cc1ccc(C(C)(C)C)cc1)Cc1cccc2ccccc12,Trichophyton mentagrophytes,"microbial growth, disc diffusion",ATCC18748,"0.256 µg/mL, 72 h",inhibition zone,≥ 55 mm
C#CCOc1ccc(/C=C/c2cc(OC)cc(OC)c2-c2cnnn2C(=O)NCCc2ccccc2)cc1,RAW264.7,"NO release, inhibitor, Griess",,"10 µM, LPS-stimulated",inhibition,50.4%
O=C1C=C2NCCc3c[nH]c(c32)C1=O,Babesia divergens,"parasite growth, SYBR Green",,"60 h, blood stage",IC50,10 µM
Cc1ccc(-c2cc(C(F)(F)F)nn2-c2ccc(S(N)(=O)=O)cc2)cc1,RAW264.7,"NO release, inhibitor, Griess",,"10 µM, LPS-stimulated",inhibition,35.2%
CC(=O)OCCCOc1ccc(C(=O)C(Cl)Cl)cc1[N+](=O)[O-],NCI-H1299,"cell growth or viability, MTT",,2.5 µM,inhibition,60.3%
C=CC(=O)NC1CCN(c2ncc3ncnc(Nc4ccc(Oc5ccc6c(c5)ncn6C)c(C)c4)c3n2)CC1,NCI-H1437,cell growth or viability,,,EC50,4.99 µM
N#Cc1c(-c2ccc(OCc3ccccc3)cc2)c(C(N)=O)c(N)n(N)c1=O,Enterobacter cloacae,"microbial growth, well diffusion",ATCC23355,500 µg/mL,inhibition zone,10 mm
C#CCOc1ccc(/C=C/c2cc(OC)cc(OC)c2-c2cnnn2C(=O)NCC)cc1,RAW264.7,"NO release, inhibitor, Griess",,"10 µM, LPS-stimulated",inhibition,71.3%
O=C(c1ccccc1)c1ccc(Oc2ccc(C(=O)C(Cl)Cl)cc2[N+](=O)[O-])cc1,NCI-H1299,"cell growth or viability, MTT",,2.5 µM,inhibition,85.3%
CN(Cc1ccc(C2(C(F)(F)F)CC2)cc1)Cc1cccc2ccccc12.Cl,Trichophyton mentagrophytes,"microbial killing, broth dilution",ATCC18748,72 h,MFC,8000 µg/mL
